We go through 28 compounds from ChEMBL document CHEMBL1641369, “The synthesis and biological evaluation of 2-(3-methyl or 3-phenylisoxazol-5-yl)-3-aryl-8-thiabicyclo[3.2.1]octanes” (Bioorg Med Chem Lett, 2011).

Assay [1] deals with Sodium-dependent serotonin transporter (Homo sapiens, UniProt P31645). Briefly: Displacement of [3H]citalopram from human SERT expressed in HEK293 cell membrane. It is filed as cell membranes. In outline: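 Human SERT was labelled with [3H]citalopram at a fixed concentration and competed against a range of test-drug concentrations. Nonspecific binding was measured with fluoxetine at 10 μM. IC50 reported as mean ± SEM of at least three independent experiments, each run in triplicate. Some entries are screening data from replicate triplicate experiments.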
Sequence of Sodium-dependent serotonin transporter (P31645 whole entry): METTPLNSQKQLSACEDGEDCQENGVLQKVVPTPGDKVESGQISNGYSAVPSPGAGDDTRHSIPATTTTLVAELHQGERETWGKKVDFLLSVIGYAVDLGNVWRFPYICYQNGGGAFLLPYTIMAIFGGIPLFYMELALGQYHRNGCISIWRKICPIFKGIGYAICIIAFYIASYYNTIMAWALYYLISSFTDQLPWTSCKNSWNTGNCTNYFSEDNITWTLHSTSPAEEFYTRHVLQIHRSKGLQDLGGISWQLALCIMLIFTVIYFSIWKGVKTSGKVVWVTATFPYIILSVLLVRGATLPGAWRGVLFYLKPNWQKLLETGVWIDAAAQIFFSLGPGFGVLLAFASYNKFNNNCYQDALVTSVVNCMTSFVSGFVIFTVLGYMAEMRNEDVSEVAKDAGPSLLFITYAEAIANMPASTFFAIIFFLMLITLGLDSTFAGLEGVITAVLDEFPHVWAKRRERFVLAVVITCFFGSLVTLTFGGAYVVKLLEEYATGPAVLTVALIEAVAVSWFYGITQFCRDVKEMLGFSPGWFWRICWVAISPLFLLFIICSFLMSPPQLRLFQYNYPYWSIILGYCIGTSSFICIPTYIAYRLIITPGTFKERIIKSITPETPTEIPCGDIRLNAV
(In general: In a radioligand displacement assay an active substance lowers the binding of a labelled ligand.)

In assay [2] the target is Sodium-dependent dopamine transporter (Homo sapiens, UniProt Q01959). In words: Displacement of [3H]WIN35428 from human DAT transfected cell membrane.
Sequence of Sodium-dependent dopamine transporter (Q01959 whole entry): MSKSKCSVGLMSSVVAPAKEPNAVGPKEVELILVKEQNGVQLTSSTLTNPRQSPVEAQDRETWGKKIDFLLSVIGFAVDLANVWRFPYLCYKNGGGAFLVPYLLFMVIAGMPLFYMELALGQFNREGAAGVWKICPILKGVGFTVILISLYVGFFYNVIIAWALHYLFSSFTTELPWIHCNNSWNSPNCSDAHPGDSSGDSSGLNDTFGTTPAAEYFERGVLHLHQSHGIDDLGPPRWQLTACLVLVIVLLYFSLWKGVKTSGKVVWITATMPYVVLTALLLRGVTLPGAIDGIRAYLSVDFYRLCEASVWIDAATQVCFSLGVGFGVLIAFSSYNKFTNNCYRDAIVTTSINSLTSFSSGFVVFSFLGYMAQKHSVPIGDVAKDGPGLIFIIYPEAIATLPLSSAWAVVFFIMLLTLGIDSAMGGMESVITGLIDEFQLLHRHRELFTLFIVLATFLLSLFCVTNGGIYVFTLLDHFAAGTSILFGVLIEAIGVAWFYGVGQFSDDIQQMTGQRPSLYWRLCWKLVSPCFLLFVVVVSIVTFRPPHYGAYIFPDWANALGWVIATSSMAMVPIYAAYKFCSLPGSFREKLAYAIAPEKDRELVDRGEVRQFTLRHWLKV

Structures are written as SMILES.

For orientation: IC50 means the concentration at which inhibition is half-maximal. Read a low IC50 as higher potency.

Regarding `Cc1cc(C2=C(c3ccccc3)CC3CCC2S3)on1` (stereo unspecified), the IC50 in assay [1] was more than 10 µM; in assay [2], more than 2000 nM.

In the case of `Cc1cc(C2=C(c3ccc(F)cc3)CC3CCC2S3)on1` (stereo unspecified), the IC50 in assay [1] is more than 10 µM; in assay [2], more than 1000 nM.

For `Cc1cc(C2=C(c3ccc(Cl)cc3)CC3CCC2S3)on1` (stereo unspecified), the values for the IC50 in assay [1] and in assay [2] were more than 10 µM and 155 nM, respectively.

For `Cc1cc(C2=C(c3ccc(Br)cc3)CC3CCC2S3)on1` (stereo unspecified), the values for the IC50 in assay [1] and in assay [2] were more than 10 µM and 139 nM, respectively.

For the compound `Cc1cc(C2=C(c3ccc(Cl)c(Cl)c3)CC3CCC2S3)on1` (stereo unspecified), the IC50 was more than 10 µM in assay [1] and 69.2 nM in assay [2].

As for `c1ccc(C2=C(c3cc(-c4ccccc4)no3)C3CCC(C2)S3)cc1` (stereo unspecified), the results for the IC50 in assay [1] and in assay [2] were more than 10 µM and more than 5000 nM, respectively.

For `Fc1ccc(C2=C(c3cc(-c4ccccc4)no3)C3CCC(C2)S3)cc1` (stereo unspecified), the 50% inhibitory concentration (IC50) in assay [1] was more than 10 µM; in assay [2] it was more than 2000 nM.

For the compound `Clc1ccc(C2=C(c3cc(-c4ccccc4)no3)C3CCC(C2)S3)cc1` (stereo unspecified), the IC50 was more than 10 µM in assay [1] and 66.5 nM in assay [2].

Turning to `Brc1ccc(C2=C(c3cc(-c4ccccc4)no3)C3CCC(C2)S3)cc1` (stereo unspecified), the values for the IC50 in assay [1] and in assay [2] were more than 10 µM and 126 nM, respectively.

As to `Clc1ccc(C2=C(c3cc(-c4ccccc4)no3)C3CCC(C2)S3)cc1Cl` (stereo unspecified), the IC50 was more than 10 µM in assay [1] and 332 nM in assay [2].

For the compound `Cc1cc([C@@H]2C3CCC(C[C@H]2c2ccccc2)S3)on1` (stereo partly specified), the IC50 was more than 10 µM in assay [1] and 65 nM in assay [2].

On to `Cc1cc([C@@H]2C3CCC(C[C@H]2c2ccc(F)cc2)S3)on1` (stereo partly specified), for which the IC50 in assay [1] is more than 10 µM; in assay [2], 22 nM.

For the compound `Cc1cc([C@@H]2C3CCC(C[C@H]2c2ccc(Cl)cc2)S3)on1` (stereo partly specified), the IC50 was more than 7 µM in assay [1] and 32.7 nM in assay [2].

In the case of `Cc1cc([C@@H]2C3CCC(C[C@H]2c2ccc(Br)cc2)S3)on1` (stereo partly specified), the IC50 in assay [1] was more than 4 µM; in assay [2], 46.6 nM.

Take `Cc1cc([C@@H]2C3CCC(C[C@H]2c2ccc(Cl)c(Cl)c2)S3)on1` (stereo partly specified): the IC50 in assay [1] was more than 2 µM; in assay [2] it was 101 nM.

In the case of `c1ccc(-c2cc(C3C4CCC(C[C@H]3c3ccccc3)S4)on2)cc1` (stereo partly specified), the IC50 in assay [1] is more than 10 µM; in assay [2], more than 1000 nM.

`Fc1ccc([C@@H]2CC3CCC(S3)C2c2cc(-c3ccccc3)no2)cc1` (stereo partly specified): the IC50 is more than 10 µM in assay [1] and 456 nM in assay [2].

As to `Clc1ccc([C@@H]2CC3CCC(S3)C2c2cc(-c3ccccc3)no2)cc1` (stereo partly specified), the IC50 was more than 10 µM in assay [1] and 130 nM in assay [2].

For `Brc1ccc([C@@H]2CC3CCC(S3)C2c2cc(-c3ccccc3)no2)cc1` (stereo partly specified), the IC50 in assay [1] was more than 10 µM; in assay [2] it was 238 nM.

`Clc1ccc([C@@H]2CC3CCC(S3)C2c2cc(-c3ccccc3)no2)cc1Cl` (stereo partly specified): the values for the IC50 in assay [1] and in assay [2] were more than 10 µM and 497 nM, respectively.

Turning to `Cc1cc([C@@H]2C3CCC(C[C@@H]2c2ccccc2)S3)on1` (stereo partly specified), the results for the IC50 in assay [1] and in assay [2] were more than 10 µM and 12 nM, respectively.

`Cc1cc([C@@H]2C3CCC(C[C@@H]2c2ccc(F)cc2)S3)on1` (stereo partly specified): the IC50 in assay [1] is more than 1 µM; in assay [2] it was 7 nM.

For the compound `Cc1cc([C@@H]2C3CCC(C[C@@H]2c2ccc(Cl)cc2)S3)on1` (stereo partly specified), the IC50 in assay [1] was more than 1 µM; in assay [2], 7.2 nM.

For `Cc1cc([C@@H]2C3CCC(C[C@@H]2c2ccc(Br)cc2)S3)on1` (stereo partly specified), the IC50 was 0.755 µM in assay [1] and 14 nM in assay [2].

For `Cc1cc([C@@H]2C3CCC(C[C@@H]2c2ccc(Cl)c(Cl)c2)S3)on1` (stereo partly specified), the figures for the IC50 in assay [1] and in assay [2] were 0.766 µM and 43.5 nM, respectively.

With `c1ccc(-c2cc(C3C4CCC(C[C@@H]3c3ccccc3)S4)on2)cc1` (stereo partly specified), the values for the IC50 in assay [1] and in assay [2] were more than 10 µM and 157 nM, respectively.

In the case of `Fc1ccc([C@H]2CC3CCC(S3)C2c2cc(-c3ccccc3)no2)cc1` (stereo partly specified), the IC50 in assay [1] is more than 10 µM; in assay [2] it was 49 nM.

Regarding `Clc1ccc([C@H]2CC3CCC(S3)C2c2cc(-c3ccccc3)no2)cc1Cl` (stereo partly specified), the values for the IC50 in assay [1] and in assay [2] were more than 10 µM and 269 nM, respectively.
